Measurements as given in paper PMC4036123 (Cancer chemotherapy and pharmacology, 2014).
Like-named read-outs stand apart in the source and are kept apart here.

What was measured:
[1] = system: RPMI-8226 cells; test: Cellular proliferation assay; type: cell-based; conditions: Homo sapiens, RPMI-8226, 48 h, read-out: IC50 (cell viability)
[2] = system: proteasome chymotrypsin-like activity; test: Proteasome-Glo assay in intact MM cells, chymotrypsin-like activity; type: cell-based, human; conditions: read-out: Chymotrypsin-like IC50, 24 hours incubation
Procedure, shortened: (§1)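 MM.1S, MM.1R and RPMI-8226 human myeloma lines were grown in RPMI medium with 10% FBS and antibiotics. Activity was read as luminescence with the Proteasome-Glo kit, following the manufacturer's protocol.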

[3] = system: U266 cells; test: Cellular proliferation assay; type: cell-based; conditions: Homo sapiens, U-266, 48 h, read-out: IC50 (cell viability)
[4] = system: proteasome trypsin-like activity; test: Proteasome-Glo assay in intact MM cells, trypsin-like activity; type: cell-based, human; conditions: read-out: Trypsin-like IC50, 24 hours incubation
Procedure, shortened: as §1

[5] = system: MM.1S cells; test: In vitro cell invasion assay; type: cell-based, human; conditions: MM.1S cells pretreated at IC50 value, Matrigel invasion chamber

SMILES: CC(C)C[C@H](NC(=O)[C@H](Cc1ccccc1)NC(=O)c1cnccn1)B(O)O [Bortezomib]
- IC50 [3]: 13.5 nM
- IC50 ([4]; MM1R cell line): > 18 nM
- IC50 ([4]; MM1S cell line): > 18 nM
- IC50 ([4]; RPMI822G cell line): > 18 nM
- IC50 ([4]; U266 cell line): > 18 nM
- inhibition of invasiveness compared to control [5]: 37.42%
